pIC50: −log10 of the molar value.
Each compound was assayed on RAW264.7 (assay: Inhibition of LPS-induced nitric oxide production in mouse RAW264.7 cells pretreated for 1 hr followed by LPS-stimulation and measured after 24 hrs by Griess assay).
Type: functional, cell-based
Procedure, shortened: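 RAW 264.7 macrophages seeded at 0.9 × 10^5 cells/mL and grown 24 h; pretreated with compound 1 h, then stimulated with LPS (1 μg/mL) for 24 h. Accumulated nitrite in medium measured with Griess reagent as NO indicator. IC50 = concentration giving 50% decrease in NO production; means of three independent experiments. NIL (10 μM) as positive control; MTT viability assay run in parallel.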

`COc1cc(O)cc2occ(-c3ccc(O)cc3)c(=O)c12` and `O=c1c(-c2ccc(O)cc2)coc2cc(O)cc(O)c12` [GENISTEIN] cannot be ordered by pIC50: < 6.00 for the first, < 6.00 for the second.

`O=c1c2c(O)cc(O)cc2oc2oc3cc(O)ccc3c12` and `O=c1c(-c2ccc(O)cc2O)coc2cc(O)cc(O)c12` cannot be ordered by pIC50: < 6.00 for the first, < 6.00 for the second.

First: COc1cc(O[C@@H]2O[C@H](CO)[C@@H](O)[C@H](O)[C@H]2O)cc2occ(-c3ccc(O[C@@H]4O[C@H](CO)[C@@H](O)[C@H](O)[C@H]4O)cc3O)c(=O)c12
Second: O=c1c(-c2ccc(O[C@@H]3O[C@H](CO)[C@@H](O)[C@H](O)[C@H]3O)cc2O)coc2cc(O[C@@H]3O[C@H](CO)[C@@H](O)[C@H](O)[C@H]3O)cc(O)c12
The pIC50 of the first is 0.23 log units higher: 6.38 for the first, 6.15 for the second.

`COc1cc(O[C@@H]2O[C@H](CO)[C@@H](O)[C@H](O)[C@H]2O)cc2occ(-c3ccc(O)cc3)c(=O)c12` and `O=c1c(-c2ccc(O)cc2)coc2cc(O[C@@H]3O[C@H](CO)[C@@H](O)[C@H](O)[C@H]3O)cc(O)c12` [GENISTIN] cannot be ordered by pIC50: < 6.00 for the first, < 6.00 for the second.

`O=c1c(-c2ccc(O[C@@H]3O[C@H](CO)[C@@H](O)[C@H](O)[C@H]3O)cc2O)coc2cc(O)cc(O)c12` and `O=c1c(-c2ccc(O)cc2O)coc2cc(O[C@@H]3O[C@H](CO)[C@@H](O)[C@H](O)[C@H]3O)cc(O)c12` cannot be ordered by pIC50: < 6.00 for the first, < 6.00 for the second.

Compared with `O=c1c(-c2ccc(O)cc2O)coc2cc(O[C@@H]3O[C@H](CO[C@@H]4O[C@H](CO)[C@@H](O)[C@H](O)[C@H]4O)[C@@H](O)[C@H](O)[C@H]3O)cc(O)c12`, `O=c1c(-c2ccc(O)cc2)coc2cc(O[C@@H]3O[C@H](CO[C@@H]4O[C@H](CO)[C@@H](O)[C@H](O)[C@H]4O)[C@@H](O)[C@H](O)[C@H]3O)cc(O)c12` is lower in pIC50: 6.22 for the first, < 6.00 for the second.

Compared with `COc1cc(-c2coc3cc(O)cc(OC)c3c2=O)ccc1O`, `COc1cc(O)cc2occ(-c3ccc(O)cc3O)c(=O)c12` is higher in pIC50: < 6.00 for the first, 6.22 for the second.

`COc1cc(O)cc2c1C(=O)[C@]1(O)c3ccc(O)cc3O[C@@H]1O2` and `COc1cc(O)cc2occ(-c3ccc(O[C@@H]4O[C@H](CO)[C@@H](O)[C@H](O)[C@H]4O)cc3O)c(=O)c12` are within 0.2 log units of each other in pIC50: 6.42 for the first, 6.33 for the second.

`O=c1c(-c2ccc(O)cc2)coc2cc(O[C@@H]3O[C@H](CO[C@@H]4O[C@H](CO[C@@H]5O[C@H](CO)[C@@H](O)[C@H](O)[C@H]5O)[C@@H](O)[C@H](O)[C@H]4O)[C@@H](O)[C@H](O)[C@H]3O)cc(O)c12` and `COc1cc(O[C@@H]2O[C@H](CO)[C@@H](O)[C@H](O)[C@H]2O)cc2occ(-c3ccc(O)cc3O)c(=O)c12` cannot be ordered by pIC50: < 6.00 for the first, < 6.00 for the second.

`COc1cc(-c2coc3cc(O[C@@H]4O[C@H](CO)[C@@H](O)[C@H](O)[C@H]4O)cc(OC)c3c2=O)ccc1O` and `CC(=N)NCCCC[C@H](N)C(=O)O` [L-NIL] cannot be ordered by pIC50: < 6.00 for the first, 5.81 for the second.

Compound `NC(=O)NC1NC(=O)NC1=O` (stereo unspecified) [ALLANTOIN] has a pIC50 of 6.30.
